Rows were chosen to be rich in hits. Some 2.3% of all compounds tested hit in one or more screens of this group.
TRPC4 inh – inhibitors of mouse TRPC4 channel, primary screen, Fluo4 calcium, HEK293 TRPC4beta/mu-opioid cells; Short transient receptor potential channel 4 (Mus musculus), Q9QUQ5; DAMGO-evoked Fluo4 calcium flux; active compounds read low; B-score at 10 µM; hit rate 0.39% among 300,000; AID 2247, 2010;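 active = B-score over 3 SD under the library average, no early fluorescence shift, positive overall ratio signal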
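Assay system: HEK293 cells with stable TRPC4beta plus mu-opioid receptor expression. Dosing: single dose. Measured by: Fluo4 Ca2+ flux fluorescence. Also added: DAMGO in two steps, submaximal then maximal. Read-out: B score from integrated Fluo4 fluorescence ratio.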
TRPC6 inhibitor – mouse TRPC6 channel inhibitors, primary screen, cell-based, HEK293, membrane potential dye; Short transient receptor potential channel 6 (Mus musculus), Q61143; ACh-evoked depolarization; active compounds read low; B-score at 10 µM; hit rate 1.1% among 310,000; AID 2553, 2010;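 active = B-score under library mean minus 3 SD, initial fluorescence not abnormally high, positive integrated signal ratio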;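 note: B-score derived from integrated fluorescence ratio over the kinetic read; more negative B-score means stronger inhibition of depolarization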
Target sequence (Q61143 whole entry, looked up): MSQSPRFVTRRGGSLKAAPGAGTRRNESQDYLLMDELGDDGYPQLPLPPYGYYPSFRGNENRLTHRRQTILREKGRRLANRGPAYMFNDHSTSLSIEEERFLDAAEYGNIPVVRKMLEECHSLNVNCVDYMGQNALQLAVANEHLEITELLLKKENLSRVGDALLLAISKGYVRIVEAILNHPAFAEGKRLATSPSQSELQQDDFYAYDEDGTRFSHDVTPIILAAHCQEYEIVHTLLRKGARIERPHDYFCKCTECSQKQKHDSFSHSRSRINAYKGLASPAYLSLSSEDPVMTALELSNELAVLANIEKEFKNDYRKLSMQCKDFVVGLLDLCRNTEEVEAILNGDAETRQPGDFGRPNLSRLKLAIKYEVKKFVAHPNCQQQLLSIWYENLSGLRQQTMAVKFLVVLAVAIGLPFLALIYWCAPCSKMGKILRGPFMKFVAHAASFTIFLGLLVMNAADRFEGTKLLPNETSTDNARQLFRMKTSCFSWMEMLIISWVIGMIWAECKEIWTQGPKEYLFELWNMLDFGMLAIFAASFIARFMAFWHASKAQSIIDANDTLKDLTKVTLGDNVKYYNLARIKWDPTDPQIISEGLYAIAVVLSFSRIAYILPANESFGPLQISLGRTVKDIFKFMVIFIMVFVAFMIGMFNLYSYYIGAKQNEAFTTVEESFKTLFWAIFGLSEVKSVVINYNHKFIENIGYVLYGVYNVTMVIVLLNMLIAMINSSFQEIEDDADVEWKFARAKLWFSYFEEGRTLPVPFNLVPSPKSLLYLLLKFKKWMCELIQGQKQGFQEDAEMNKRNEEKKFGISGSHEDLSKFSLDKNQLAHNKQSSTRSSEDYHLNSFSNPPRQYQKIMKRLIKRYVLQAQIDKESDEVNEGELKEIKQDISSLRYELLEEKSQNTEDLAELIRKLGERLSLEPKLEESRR
TRPC4 potent – positive allosteric modulators of TRPC4, primary screen, cell-based, mouse TRPC4beta, HEK293 mu-opioid, Fluo-4 calcium; Short transient receptor potential channel 4 (Mus musculus), Q9QUQ5; DAMGO EC20, Fluo-4 Ca2+ flux; active compounds read high; B-score at 10 µM; hit rate 0.42% among 310,000; AID 2227, 2009;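 active = B-score of calcium response area above 5 SD of library B-scores, with initial fluorescence ratio within 5 SD of library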;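 note: B-score of integrated fluorescence ratio over time as area under calcium response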
TRPC6 act – mouse TRPC6 channel activators, primary screen, cell-based, HEK293, membrane potential dye; Short transient receptor potential channel 6 (Mus musculus), Q61143; HEK293-TRPC6 membrane potential dye fluorescence; active compounds read high; hit rate 0.13% among 310,000; B-score at 10 µM;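 active = B-score of the integrated fluorescence ratio above library mean plus 3 SD, and starting fluorescence ratio within library mean plus 5 SD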;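 note: higher score means more depolarization so channel activation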
TRPC4 agonist – activators of mouse TRPC4 channel, primary screen, Fluo4 calcium, HEK293 TRPC4beta/mu-opioid cells; Short transient receptor potential channel 4 (Mus musculus), Q9QUQ5; Fluo4 calcium fluorescence; active compounds read high; B-score at 10 µM; hit rate 0.49% among 310,000; AID 2237, 2010;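 active = B-score above 5 SD of library B-scores, and initial fluorescence ratio not above library mean plus 5 SD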;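 note: positive B-score marks a calcium rise read as TRPC4 activation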
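Material: HEK293 stable line with TRPC4beta plus mu-opioid receptor; technique: Fluo4 calcium-sensitive dye fluorescence, kinetic, 1 Hz baseline; timing: Fluo4 dye loading 45 min at room temperature, 110 s recording; controls: assay buffer as low control, maximal DAMGO as high control; read-out: integrated baseline-normalised fluorescence ratio, converted to per-well B score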
TRPC4 sel inh 2 – second check of whether TRPC6 inhibitors also affect mouse TRPC4; inhibition, % at 10 µM; hit rate 42% among 920; HEK293 TRPC4/MOR, membrane potential dye fluorescence; channel activated by saturating DAMGO dose; shares compounds with TRPC6 inhibitor; AID 2776;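 active = compounds whose fluorescence signal differed from control wells by over 3 SD, either direction, in both duplicate plates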
TRPC4 spec – mouse TRPC4 modulation by TRPC6 hits, confirmation, selectivity assay for TRPC6 inhibitor project, cell-based, HEK293 TRPC4/mu-opioid, membrane potential dye. shares compounds with TRPC6 inhibitor. membrane potential fluorescence. activity change, negative = inhibition, % at 10 µM. hit rate 61% among 920;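 active = rise or fall in signal beyond 3 SD of buffer-only wells in both replicate plates, either sign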;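 note: integrated kinetic ratio of fluorescence range over baseline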
HEK293 MPD ctr 2-1 – nonspecific membrane potential effects, parental HEK293, confirmation, counter-screen for TRPC6 inhibitor project, cell-based, second counter screen; shares compounds with TRPC6 inhibitor; parental HEK293 membrane potential dye fluorescence; maximal acetylcholine challenge after compound addition; signal change vs control, % at 10 µM; hit rate 31% among 920;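 active = membrane potential signal moving either way by over 3 SD of the maximum-effect control, in both duplicate plates, meaning non-specific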
HEK293 MPD ctr-1 – membrane potential modulation in parental HEK293, confirmation, counter-screen for TRPC6 inhibitor project, cell-based; shares compounds with TRPC6 inhibitor; parental HEK293 membrane potential dye fluorescence; membrane potential signal change, % at 10 µM; hit rate 60% among 920; AID 2780, 2010;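 active = membrane potential signal shifting up or down by more than 3 SD of buffer-only wells, on both duplicate plates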
HEK293 MPD ctr-2 – parental HEK293 membrane potential modulation, confirmation, counter-screen for TRPC6 modulator project, cell-based; membrane potential dye fluorescence; hit rate 51% among 2,400; AID 488924, 2010; membrane potential signal change, % at 10 µM; shares compounds with TRPC6 inhibitor;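 active = membrane potential signal moves up or down beyond 5 SD from buffer-only wells, on both duplicate plates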
HEK293 MPD ctr 2-2 – second counter-screen for TRPC6 modulators: effect in parental HEK293 cells; shares compounds with TRPC6 inhibitor; hit rate 14% among 2,400; inhibition, % at 10 µM; membrane potential dye fluorescence; after compound, maximal acetylcholine stimulation;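 active = membrane potential signal drops by more than 5 SD from the mean control signal, in both duplicate plates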;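 note: plate controls were acetylcholine ECmax control wells for no effect and buffer only wells for full effect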
TRPC4 ctr mod – TRPC4 modulation by TRPC6 hit compounds, confirmation, selectivity assay for TRPC6 modulator project, cell-based, HEK293 TRPC4/mu-opioid, membrane potential dye, mouse. shares compounds with TRPC6 inhibitor. membrane potential fluorescence. percent change from control (negative = decrease, positive = increase), % at 10 µM. hit rate 69% among 2,400. AID 488927, 2010;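 active = membrane potential signal moved up or down beyond 5 SD of buffer control wells, in both duplicate plates, actives on both sides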;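 note: plate controls were assay buffer wells for no effect and DAMGO maximal-effect wells for full effect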
TRPC4 ctr inh 2 – second check of whether TRPC6 modulators also affect mouse TRPC4; inhibition, % at 10 µM; hit rate 55% among 2,400; shares compounds with TRPC6 inhibitor; HEK293 TRPC4/mu-opioid, membrane potential dye fluorescence; stimulated with maximal-effect DAMGO;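 active = drop in membrane potential signal beyond 5 SD of the control wells in both duplicate plates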;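 note: TRPC4 counter screen for TRPC6 hits run under conditions tuned for TRPC6 not TRPC4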
TRPC6 inh conf – mouse TRPC6 channel inhibitors, confirmation, HEK293 cells, membrane potential dye, duplicate; shares compounds with TRPC6 inhibitor; inhibition, % at 10 µM; hit rate 43% among 3,300; ACh-evoked depolarization;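 active = fluorescence ratio falls more than 5 SD below the full-stimulation control mean, in both duplicate runs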;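 note: integrated fluorescence ratio of peak minus minimum over baseline after agonist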
TRPC6 act confirm – mouse TRPC6 channel activators, confirmation, HEK293 cells, membrane potential dye, duplicate; shares compounds with TRPC6 inhibitor; HEK293-TRPC6 membrane potential dye fluorescence, FDSS; activation, % at 10 µM; hit rate 11% among 2,800;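 active = ratio signal rise beyond 5 SD above unstimulated control wells' mean, seen in both duplicate runs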;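 note: plate controls were buffer EC0 wells for no effect and acetylcholine ECmax response for full effect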
An asterisk follows results filed as active; i = inactive; · = no result given; + = active, no number.

SMILES	TRPC4 inh	TRPC6 inhibitor	TRPC4 potent	TRPC6 act	TRPC4 agonist	HEK293 MPD ctr-2	HEK293 MPD ctr 2-2	TRPC4 ctr mod	TRPC4 ctr inh 2	TRPC6 inh conf	TRPC6 act confirm	others
CCCCCCN1C=CC(=C/C=C(\C#N)C(=O)OCC)C=C1	i	-9.55*	i	78.1*	61*	+	87.0%*	250.0%*	i	i	566.0%*
CCN1C(=O)C(CC(=O)Nc2ccc(F)cc2)N(CCCN2CCN(c3ccc(F)cc3)CC2)C1=S (stereo unspecified)	i	-6.48*	i	i	i	i	i	i	47.0%*	44.0%*	i
CCOC(=O)c1sc(NC(=O)CSc2n[nH]c(-c3ccncc3)n2)c(C#N)c1C	i	i	i	i	i	·	·	·	·	·	·
CCN1CCN(c2cc(C)c3cc(NC(=O)c4ccc(C)c(C)c4)ccc3n2)CC1	i	i	i	i	i	·	·	·	·	·	·
CCOC(=O)C1CCN(C(=O)CNC(=O)c2nn(-c3ccc(OC)cc3)c(=O)c3ccccc23)CC1	i	i	i	i	i	·	·	·	·	·	·
Cc1ccn(CC(=O)NC2CCCN(Cc3ccc(CC(C)C)cc3)C2)n1 (stereo unspecified)	i	-5.76*	i	i	145*	111.5%*	i	37.5%*	i	i	·
O=C(NCCCN1CCCC1=O)c1ccc(S(=O)(=O)Nc2ccccc2F)cc1	i	i	i	i	i	·	·	·	·	·	·
CN(C)CCOC(C1CCCCC1)C1CCCCC1	i	-5.53*	i	i	i	229.5%*	i	52.5%*	50.5%*	39.0%*	·
CCCCOc1ccc(CSC(CC(=O)O)C(=O)O)cc1 (stereo unspecified)	i	i	i	i	i	·	·	·	·	·	·
COc1cc(/C=N/Nc2nc(N3CCCC3)nc(N3CCCC3)n2)ccc1OCc1ccccc1F	i	-7.37*	i	i	i	·	·	·	·	i	i	TRPC4 sel inh 2=i;TRPC4 spec=-14.4%*;HEK293 MPD ctr 2-1=i;HEK293 MPD ctr-1=i
COc1ccc(/C=N/Nc2nc(N3CCCC3)nc(N3CCCC3)n2)cc1	i	i	i	i	i	·	·	·	·	·	·
Cc1cc(C)n(-c2ccc(C(F)(F)F)cc2[N+](=O)[O-])n1	i	-5.32*	i	i	i	i	i	9.5%*	i	i	i
COC(=O)c1ccc(CN2CCCC(CCC(=O)NCc3ccc(C)o3)C2)cc1 (stereo unspecified)	i	-7.93*	i	i	i	·	·	·	·	56.3%*	i	TRPC4 sel inh 2=i;TRPC4 spec=0.0%*;HEK293 MPD ctr 2-1=i;HEK293 MPD ctr-1=3.2%*
CCn1c(NCc2ccc(N(C)C)cc2)nc2ccccc21	i	-5.31*	i	i	i	i	i	-14.0%*	46.0%*	i	i
CCOc1cc2c(C#N)c(N3CCNCC3)nc(N)c2c(N)n1	i	-5.88*	12*	i	i	-193.5%*	i	-25.0%*	i	37.5%*	i
Cc1ccccc1CNC(=O)C1CCC(=O)N(C2CCCCCC2)C1 (stereo unspecified)	i	i	i	i	i	·	·	·	·	·	·
CN(CC(=O)N1CCOCC1)S(=O)(=O)c1ccc2ccccc2c1	i	i	i	i	i	·	·	·	·	·	·
COC(=O)CCC(=O)OC1(C)C(=O)C=C2C=C(C3CC3)N(CCc3c[nH]c4ccccc34)C=C2C1=O (stereo unspecified)	i	-7.18*	i	i	i	·	·	·	·	i	i	TRPC4 sel inh 2=i;TRPC4 spec=i;HEK293 MPD ctr 2-1=i;HEK293 MPD ctr-1=i
N=c1n(CCN2CCCC2)c2ccccc2n1CC(O)c1ccc(Cl)c(Cl)c1 (stereo unspecified)	i	-5.8*	i	i	i	i	i	i	47.0%*	52.5%*	i
COc1ccc(/C=C/C(=O)Nc2ccccc2C(=O)NCC(c2ccc(OC)cc2)N(C)C)cc1 (stereo unspecified)	-7*	-6.82*	i	i	48*	·	·	·	·	i	i	TRPC4 sel inh 2=12.0%*;TRPC4 spec=49.0%*;HEK293 MPD ctr 2-1=i;HEK293 MPD ctr-1=i
O=[N+]([O-])c1cc(C(F)(F)F)ccc1NC1CCN(Cc2ccccc2)CC1	i	i	i	i	i	·	·	·	·	·	·
CCOc1ccccc1NC(=O)NC1(C(=O)NCc2cccnc2)CCCCC1	i	i	i	i	i	·	·	·	·	·	·
CCN(CC)S(=O)(=O)c1cccc(C(=O)Nc2cccc(C)c2)c1	i	-5.11*	i	i	i	i	i	8.0%*	i	i	i
Cc1[nH]c2ccc(C(=O)OCCN(C)C)cc2c1C	i	i	i	i	i	·	·	·	·	·	·

High-throughput results from PubChem BioAssay.
